Our source for the IC50 values is PubChem BioAssay AID463191 (Sanford-Burnham Center for Chemical Genomics, 2010).

pIC50: −log10 of the molar value. Active and inactive are the calls of the source.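 How the source made its calls: active means compounds whose mean IC50 across repeat dose response tests falls below a set limit; inactive means the rest.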 A value given as a limit tells only on which side of the number the result lay.

The subject of this test is AML12 mouse hepatocytes, BODIPY lipid droplet imaging. The test is described as follows: hepatocyte lipid droplet accumulation inhibitors, dose response, imaging, AML12 mouse hepatocytes, high-content (AID 463191). The conditions noted are these: cells loaded with 100 µM oleic acid. In outline: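 Test system: AML12 mouse hepatocyte cell line, lipid droplet imaging. Compound: Seven-point series from 32 to 0.5 µM, 0.32% DMSO. Incubation: cells grown about 20 h at 37 °C, then overnight compound exposure.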

Consider `CC(=O)Nc1ccc(-c2csc(NC(=O)Cc3cccc(F)c3)n2)cc1`, for which the negative logarithm of the IC50 (pIC50) (commonly the IC50 on a negative log10 scale, so that one unit is a factor of ten) was 5.74.

With `CCOc1ccc(CCNC(=O)COC(=O)c2ccc(OC)c(OC)c2OC)cc1OCC`, the pIC50 was more than 6.30.

Consider `COc1ccc(CC(=O)Nc2oc(-c3ccccc3)c(-c3ccccc3)c2C#N)cc1OC`, for which the negative logarithm of the IC50 (pIC50) was 5.90.

As to `COc1ccc(CCNC(=O)CN2C(=O)c3cccc4cccc(c34)C2=O)cc1OC`, the IC50 (in general, the concentration needed to halve the response being measured) was 5770 nM (inactive).

For `CCOc1ccc(CCNC(=O)C(C)n2nc(C)n3c(cc4occc43)c2=O)cc1OCC` (stereo not drawn), the pIC50 was 5.44.

As to `CCOc1ccccc1NC(=O)CCC(=O)Nc1ccccc1OCC`, the pIC50 was 5.38.

For the molecule `COc1ncccc1C(=O)NC1CCCc2c1cnn2-c1ccc(C)c(C)c1` (stereo not drawn), the pIC50 is 5.46.

Turning to `COc1ccc(C(=O)OC(C)C(=O)NC(C)CCc2ccccc2)cc1OC` (stereo not drawn), the negative-log IC50 (pIC50) was 5.59.

In the case of `CCOc1ccc(CCNC(=O)Nc2cccc(OC)c2)cc1OCC`, the pIC50 is more than 6.30.

Take `CCOc1ccccc1NC(=O)C1CCN(C(=O)NCc2ccccc2)CC1`: the negative logarithm of the IC50 (pIC50) was more than 6.30.

`CCN(CC(=O)Nc1c(F)cccc1F)C(=O)CCCc1c[nH]c2ccccc12`: the pIC50 was 5.72.

For the molecule `CCOC(=O)c1ccc(NC(=O)CSc2nc3c(c(=O)n2-c2ccccc2OC)SCC3)cc1`, the negative logarithm of the IC50 (pIC50) is 5.74.

With `COc1cccc(CNC(=O)CCCc2c[nH]c3ccccc23)c1`, the IC50 is 6600 nM (inactive).

In the case of `CCOc1cc(CNC(=O)CCCn2c(=O)c3cccn3c3cccnc32)cc(OCC)c1OCC`, the pIC50 is 6.27.

`CCOc1cc2c(cc1OCC)C(c1ccc(OC)cc1)N(c1ccccc1)C(=O)C2` (stereo not drawn): the IC50 is > 32000 nM (inactive).

For `CCOc1ccc(CCNC(=O)Cn2cccc2C(=O)c2ccccc2C)cc1OCC`, the negative logarithm of the IC50 (pIC50) is 6.06.

Regarding `CCC(C(=O)NCc1cccc(C)c1)n1nc(C)c2c(C)n(-c3ccccc3)nc2c1=O` (stereo not drawn), the IC50 was 6770 nM (inactive).

Turning to `COc1ccc(C(=O)OC(C)C(=O)NC(C)CCc2ccccc2)cc1[N+](=O)[O-]` (stereo not drawn), the negative-log IC50 (pIC50) was 6.26.

For `COc1ccc(CCNC(=O)c2ccc(CNc3nc(=S)[nH]c4ccccc34)cc2)cc1OC`, the negative-log IC50 (pIC50) was 5.89.

Turning to `CCCc1cc(N2CCOCC2)n2nc(C)c(-c3ccccc3)c2n1`, the negative logarithm of the IC50 (pIC50) is more than 6.30.

`CCOc1ccc(CCNC(=O)c2cc(C)nc3ccccc23)cc1OCC`: the IC50 was 6400 nM (inactive).

As for `CCn1cc(CCCC(=O)NCc2ccccc2OC)c2ccccc21`, the pIC50 was 5.40.

On to `CCOc1ccc(CCNC(=O)c2c(C)nn(-c3ccccc3)c2Cl)cc1OCC`, for which the IC50 is 7560 nM (inactive).

On to `CCOc1ccc(CCNC(=O)CCC(=O)N2CCOc3ccc(C)cc32)cc1OCC`, for which the negative-log IC50 (pIC50) was 5.84.

As for `COc1ccc(CCNC(=O)c2cc(-c3ccccc3)c(N3CCOCC3)s2)c(OC)c1OC`, the pIC50 is more than 6.30.

For `COCCNC(=S)N1CCc2cc(OC)c(OC)cc2C1COc1cc(C)cc(C)c1` (stereo not drawn), the pIC50 is 5.39.

As to `CCOc1ccc(CCNC(=O)Cn2cccc2C(=O)c2ccccc2)cc1OCC`, the pIC50 was 5.79.

On to `CCOc1ccc(C(C)NC(=O)Cc2ccccc2)cc1OCC` (stereo not drawn), for which the IC50 was > 32000 nM (inactive).

Consider `CCOc1ccc(CCNC(=O)Nc2ccccc2C)cc1OCC`, for which the negative logarithm of the IC50 (pIC50) was 5.69.

`CCOc1ccc2nc(NC(=O)CSc3nc4ccccc4c(=O)n3Cc3ccco3)sc2c1`: the pIC50 was 6.21.

In the case of `Cc1cc(N2CCOCC2)n2nc(C)c(-c3ccccc3Cl)c2n1`, the pIC50 is 5.98.

In the case of `CCC(C)(C)NC(=O)C(c1ccc(OC)cc1)N(CC1CCCO1)C(=O)CCC(=O)Nc1cc(C)on1` (stereo not drawn), the negative logarithm of the IC50 (pIC50) is 5.46.

For the molecule `CCOc1ccc(CCNC(=O)CN2C(=O)NC(CCSC)C2=O)cc1OCC` (stereo not drawn), the negative logarithm of the IC50 (pIC50) was 5.90.

As for `COc1cc(NC(=O)c2ccco2)c(OC)cc1NC(=O)CCC(=O)Nc1cc(C)cc(C)c1`, the negative logarithm of the IC50 (pIC50) was more than 6.30.

For the molecule `Cc1cc(C)c(C(=O)NC2CCCc3c2cnn3-c2cccc(C)c2C)o1` (stereo not drawn), the IC50 was 21600 nM (inactive).

Consider `O=C1C(NS(=O)(=O)c2ccccc2)=C(N2CCN(c3ccc(F)cc3)CC2)C(=O)c2ccccc21`, for which the negative-log IC50 (pIC50) was 5.75.

Take `Cc1cccc(NC(=O)CSc2nnc(C)c(=O)n2N)c1`: the IC50 was 6650 nM (inactive).

Turning to `CCOc1ccc(CCNC(=O)Cn2ncn3nc(-c4ccc(OC)cc4)cc3c2=O)cc1OCC`, the negative-log IC50 (pIC50) was more than 6.30.

For `CCOc1ccc(CCNC(=O)COC(=O)c2cc(OC)cc(OC)c2)cc1OCC`, the IC50 is 6120 nM (inactive).

Consider `CCOc1ccc(C(=O)OCC(=O)Nc2nc(OC)cc(OC)n2)cc1OCC`, for which the pIC50 was 5.95.

Consider `CCCCn1c(N)c(-c2nc3ccccc3s2)c2c([N+](=O)[O-])nn(CC)c(=O)c21`, for which the IC50 is 9330 nM (inactive).

`COc1cccc(C(=O)NC2CCCc3c2cnn3-c2cc(C)cc(C)c2)c1` (stereo not drawn): the negative logarithm of the IC50 (pIC50) was 5.69.

For `COc1ccc(C(=O)OC(C)C(=O)Nc2cc(C(F)(F)F)ccc2Cl)c(OC)c1OC` (stereo not drawn), the pIC50 is 6.07.

Take `COc1ccc(Cl)cc1NC(=O)CN1C(=O)NC2(CCCC2)C1=O`: the pIC50 is 5.37.

As to `CCOc1ccc(CCNC(=O)C2CC=CCC2C(=O)OC(C)C)cc1OCC` (stereo not drawn), the pIC50 is 6.13.

Consider `Cc1cccc(NC(=O)[C@H](C)NC(=O)[C@@H]2Cc3ccccc3CN2C(=O)OC(C)(C)C)c1`, for which the pIC50 was 5.79.

As to `CCOc1ccc2nc(-c3ccccc3)nc(SCC(=O)Nc3ncc(C)s3)c2c1`, the negative-log IC50 (pIC50) is more than 6.30.

Regarding `O=C(NC1CCCc2c1cnn2-c1ccccc1F)c1ccccn1` (stereo not drawn), the IC50 was > 32000 nM (inactive).

Consider `CCOc1ccc(C2=NNC(c3cccs3)=Nc3ccc(OC)cc32)cc1OCC`, for which the IC50 is 8700 nM (inactive).

For `COc1ccc(CCNC(=O)Cc2cccc(C(F)(F)F)c2)cc1OC`, the IC50 is 9060 nM (inactive).

For the molecule `c1ccc(-c2csc(NNC3=NCCCCC3)n2)cc1`, the negative logarithm of the IC50 (pIC50) was 6.15.

Regarding `CCOc1ccc(CCNC(=O)COC(=O)c2cc([N+](=O)[O-])ccc2N2CCOCC2)cc1OCC`, the negative logarithm of the IC50 (pIC50) was 5.52.

As for `COc1ccc(CCNC(=O)CCOc2cc(C)ccc2C)cc1OC`, the pIC50 is 5.34.

For the molecule `CC1CCCN(C(=O)c2ccc3c(c2NCCO)C(=O)c2ccccc2C3=O)C1` (stereo not drawn), the negative-log IC50 (pIC50) is 6.12.

`Cc1ccc(NC(=O)CSc2nc3ccccc3nc2N2CCCC2)cc1`: the negative-log IC50 (pIC50) was 5.68.

`O=C(Cc1cccc2ccccc12)Nc1nc(-c2cccc([N+](=O)[O-])c2)cs1`: the pIC50 was 5.37.

As to `CCOc1ccc(CN(C)C(=O)CNC(=O)c2ccc(Br)o2)cc1OC`, the negative logarithm of the IC50 (pIC50) was 5.41.

For `CCCN1C(=O)/C(=C\C=C2\N(CC)c3ccccc3C2(C)C)SC1=S`, the negative logarithm of the IC50 (pIC50) is more than 6.30.

For `COc1ccc(-c2csc(NC(=O)c3ccc(OCC(=O)N4CCOCC4)c(OC)c3)n2)cc1OC`, the negative logarithm of the IC50 (pIC50) is 5.72.

On to `CCOc1ccc(CCNC(=O)COC(=O)c2c(C)nn(-c3ccccc3)c2C)cc1OCC`, for which the pIC50 is more than 6.30.

With `CCCCCn1c(N)c(-c2nc3ccccc3s2)c2c([N+](=O)[O-])nn(CC)c(=O)c21`, the IC50 was 7460 nM (inactive).

`COc1ccc(NC(=O)CSc2nc3ccccc3nc2N2CCCCC2)cc1`: the negative-log IC50 (pIC50) is 5.93.

As for `CCOc1ccc(-c2csc(NNC3=NCCCCC3)n2)cc1`, the negative logarithm of the IC50 (pIC50) was 5.91.
